Here are results for two compounds from ChEMBL document CHEMBL4350999, “Enhanced tumor retention of NTSR1-targeted agents by employing a hydrophilic cysteine cathepsin inhibitor” (Eur J Med Chem, 2019).

SMILES strings stand for the structures. Active and inactive are the calls of the source. The rule behind the calls is not given here.

Series [1] is described as follows: Drug retention in human HT-29 cells assessed as increase in mean fluorescence intensity at 5 uM incubated for 2 hrs and measured at 24 hrs using natEu labelled compound by lysotracker green staining based confocal microscopic analysis. Type of series: ADME, cell-based. Particulars: ht-29, 2 h. An outline of the steps:
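HT-29 cells (1.25 × 10^5/well) loaded with natEu conjugate (5 μM), washed, then chased in fresh medium up to 24 h. Lysotracker Green (100 nM) applied 2 h before each read; cells fixed and imaged confocally at 405/488 nm. Per-cell mean fluorescence and Lysotracker co-localization quantified.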

Series [2] can be described thus: Ratio of drug uptake in SCID mouse xenograted with human HT-29 cells assessed as tumour retention to drug uptake in spleen of SCID mouse xenografted with human HT-29 cells cotreated with D-lysine at 40 mg/kg measured after 24 hrs using 177Lu labelled compound. Type of series: ADME, organism-based, Tumor/Spleen. To be noted: in vivo. For orientation: Xenograft models place foreign cells or tissue in a host animal.

Series [3] can be described thus: Drug uptake in muscle of SCID mouse xenografted with human HT-29 cells using 177Lu labelled compound at 0.37 MBq/mouse, iv co-treated with D-lysine at 40 mg/kg measured at 24 hrs by gamma counter analysis. Type of series: ADME, organism-based, Muscle tissue. To be noted: in vivo. An outline of the steps:
(§1)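 Female SCID mice bore s.c. HT-29 xenografts (5 × 10^6 cells in Matrigel, about 80 mm3). D-lysine 40 mg/kg was co-injected i.v. with 10 μCi (0.37 MBq) of purified 177Lu-conjugate. Tissues were harvested at 24 h, weighed and gamma-counted, reported as %ID/g; mean ± SD, n = 5.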

For series [4], the target named is T1, Cathepsin B (Homo sapiens, UniProt P07858). Description: Binding affinity to cathepsin B in human HT-29 cells assessed as intracellular adduct formation at 0.74 MBq incubated for 4 hrs in presence of E-64 using 177Lu labelled compound by SDS-PAGE analysis. In kind it is cell-based. Also on record: dose or concentration left out as unconfirmed. Summed up: (§2)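 HT-29 cells (1 × 10^6/well) incubated 4 h at 37 °C with 177Lu conjugate (20 μCi, 0.74 MBq) in 1 mL medium, with or without E-64 (10 μM) or NTSR1 peptide N1 (20 μM). Cells washed and refed; at set times cells pooled, RIPA-lysed with protease inhibitor. Lysates heated 85 °C 2 min, run on 16% tris-glycine SDS-PAGE, and phosphor autoradiography taken after 72 h exposure.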

Series [5] can be described thus: Drug uptake in brain of SCID mouse xenografted with human HT-29 cells pretreated for 1 hr with colchicine at 1 mg/kg, ip followed by 177Lu labelled compound at 0.37 MBq/mouse, iv measured at 24 hrs by gamma counter analysis. Type of series: ADME, organism-based. Particulars: in vivo. An outline of the steps: (§3)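 HT-29 flank xenografts in female SCID mice (5 × 10^6 cells in Matrigel, about 80 mm3). Colchicine 1 mg/kg was given i.p. before a tail-vein injection of 10 μCi (0.37 MBq) of purified 177Lu-conjugate. Tissues were taken at 24 h, weighed and gamma-counted as %ID/g; mean ± SD, n = 5.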

Series [6] can be described thus: Drug uptake in large intestine of SCID mouse xenografted with human HT-29 cells pretreated for 1 hr with colchicine at 1 mg/kg, ip followed by 177Lu labelled compound at 0.37 MBq/mouse, iv measured at 24 hrs by gamma counter analysis. In kind it is ADME, organism-based. To be noted: in vivo. Summed up:
as §3

The nature of series [7]: Drug uptake in bone of SCID mouse xenografted with human HT-29 cells using 177Lu labelled compound at 0.37 MBq/mouse, iv co-treated with D-lysine at 40 mg/kg measured at 24 hrs by gamma counter analysis. Particulars: in vivo. Type of series: ADME, organism-based, Bone element. An outline of the steps:
as §1

Series [8] has as its target T1, Cathepsin B. The series can be described thus: Binding affinity to human liver cathepsin B assessed as protein-conjugate adduct formation at 0.74 MBq incubated for 30 mins in presence of DOTA-beta-ala-[N-alpha-Me8, Dmt11, Tle12] NT6-13 using 177Lu labelled compound by SDS-PAGE analysis. Particulars: 0.74 M. Summed up: (§4)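 Purified human liver CatB or CatL (3 nM) in 50 mM sodium acetate/1 mM EDTA pH 5.0 incubated 30 min with 177Lu conjugate (500,000 cpm) in Tris/MgCl2/DTT buffer pH 5.5, alone or with E-64 (10 μM) or N1 (20 μM). Mixtures heated 85 °C 2 min, run on 16% tris-glycine gel at 110 V for 90 min, and read by phosphor autoradiography.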

Series [9] can be described thus: Drug uptake in blood of SCID mouse xenografted with human HT-29 cells using 177Lu labelled compound at 0.37 MBq/mouse, iv co-treated with D-lysine at 40 mg/kg measured at 24 hrs by gamma counter analysis. Type of series: ADME, organism-based. Particulars: in vivo. An outline of the steps:
(§5)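 Female SCID mice bearing s.c. flank HT-29 xenografts (5 × 10^6 cells in Matrigel, ~80 mm3). Given 10 μCi (0.37 MBq) 177Lu conjugate i.v. by tail vein; groups sacrificed at 4, 24, 72 h. Tissues weighed and gamma-counted as %ID/g, excretion as %ID; n = 5, mean ± SD. Blocking arms: colchicine 1 mg/kg i.p. beforehand, or D-lysine 40 mg/kg co-injected.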

Series [10] is described as follows: Ratio of drug uptake in SCID mouse xenograted with human HT-29 cells assessed as tumour retention to drug uptake in lung of SCID mouse xenografted with human HT-29 cells cotreated with D-lysine at 40 mg/kg measured after 24 hrs using 177Lu labelled compound. In kind it is ADME, organism-based, Tumor/Lung. Particulars: in vivo.
A short description of series [11]: Drug uptake in heart of SCID mouse xenografted with human HT-29 cells using 177Lu labelled compound at 0.37 MBq/mouse, iv co-treated with D-lysine at 40 mg/kg measured at 24 hrs by gamma counter analysis. In kind it is ADME, organism-based. Particulars: in vivo. Summed up: as §1
Series [12] is described as follows: Drug retention in kidney of mouse xenografted with human HT-29 cells assessed as reduction in tissue-conjugate adduct formation at 29.6 MBq co-treated with D-lysine at 40 mg/kg measured after 72 hrs using 177Lu labelled compound by SDS-PAGE analysis. In kind it is ADME, organism-based. Particulars: in vivo.
Series [13] can be described thus: Drug retention in liver lysates of mouse xenografted with human HT-29 cells assessed as macromolecule associated radioactivity at 29.6 MBq co-treated with D-lysine measured after 72 hrs using 177Lu labelled compound by gamma counter analysis relative to control. In kind it is ADME, tissue-based. To be noted: in vivo.
Series [14] is described as follows: Ratio of drug uptake in SCID mouse xenograted with human HT-29 cells assessed as tumour retention to drug uptake in liver of SCID mouse xenografted with human HT-29 cells cotreated with D-lysine at 40 mg/kg measured after 24 hrs using 177Lu labelled compound. To be noted: in vivo. In kind it is ADME, organism-based, Tumor/Liver.
The target in series [15] is T1, Cathepsin B. Description: Binding affinity to human liver cathepsin B assessed as protein-conjugate adduct formation at 0.74 MBq incubated for 30 mins in presence of E-64 using 177Lu labelled compound by SDS-PAGE analysis. To be noted: 0.74 M. An outline of the steps: as §4
Series [16] can be described thus: Drug excretion in SCID mouse xenografted with human HT-29 cells using 177Lu labelled compound at 0.37 MBq/mouse, iv co-treated with D-lysine at 40 mg/kg measured at 24 hrs by gamma counter analysis. In kind it is ADME, organism-based. To be noted: in vivo. An outline of the steps:
as §5

For series [17], the target named is T1, Cathepsin B. The series can be described thus: Binding affinity to cathepsin B in human HT-29 cells assessed as intracellular adduct formation at 0.74 MBq incubated for 4 hrs in presence of DOTA-beta-ala-[N-alpha-Me8, Dmt11, Tle12] NT6-13 using 177Lu labelled compound by SDS-PAGE analysis. Type of series: cell-based. The arrangement: dose or concentration left out as unconfirmed. Summed up:
as §2

In series [18] the target is T1, Cathepsin B. Description: Inhibition of human liver cathepsin B assessed as pseudo Michaelis-Menten constant at 10 nM using varying levels of Z-Arg-Arg-AMC as substrate measured every 5 mins for 1 hr by fluorescence assay.

Regarding `Cc1cc(O)cc(C)c1C[C@H](NC(=O)[C@@H]1CCCN1C(=O)[C@H](CCCNC(=N)N)NC(=O)[C@H](CCCNC(=N)N)N(C)C(=O)[C@@H]1CCCN1C(=O)[C@H](CCCCN)NC(=O)[C@@H](CO)NC(=O)[C@@H](CO)NC(=O)[C@@H](CO)NC(=O)[C@H](Cc1cn(CCNC(=O)[C@H](CCCNC(=N)N)NC(=O)[C@H](CC(C)C)NC(=O)C2OC2C(=O)O)nn1)NC(=O)CN1CCN(CC(=O)O)CCN(CC(=O)O)CCN(CC(=O)O)CC1)C(=O)N[C@H](C(=O)N[C@@H](CC(C)C)C(=O)O)C(C)(C)C` (stereo partly drawn), the Drug uptake result in [1] was “Active”; in [3], 0.07 % ID/g; in series [5], 0.07 % ID/g; in series [6], 0.67 % ID/g; in series [7], 0.6 % ID/g; in [9], 0.02 % ID/g. Moreover, the Drug uptake was found to be 0.14 % ID/g in [11], 47% in series [12] and 80% in series [13]. In addition, the Ratio in [2] is 8; in series [10], 15; in series [14] it was 9.6. For the same compound, the result in [4] and in series [8] was Active. In addition, the result in series [15] and in series [17] was inactive. Also, the Drug excretion in series [16] was determined as 83 %ID.
`Cc1cc(O)cc(C)c1C[C@H](NC(=O)[C@@H]1CCCN1C(=O)[C@H](CCCNC(=N)N)NC(=O)[C@H](CCCNC(=N)N)N(C)C(=O)[C@@H]1CCCN1C(=O)[C@H](CCCCN)NC(=O)[C@@H](CO)NC(=O)[C@@H](CO)NC(=O)[C@@H](CO)NC(=O)[C@H](Cc1cn(CCNC(=O)[C@H](CCCNC(=N)N)NC(=O)[C@H](CC(C)C)NC(=O)CCC(=O)O)nn1)NC(=O)CN1CCN(CC(=O)O)CCN(CC(=O)O)CCN(CC(=O)O)CC1)C(=O)N[C@H](C(=O)N[C@@H](CC(C)C)C(=O)O)C(C)(C)C`: the K in [18] was 182 µM.
